Among the data in ChEMBL document CHEMBL1139946, “1-Aryl-4,6-dihydropyrazolo[4,3-d][1]benzazepin-5(1H)-ones: a new class of antiproliferative agents with selectivity for human leukemia and breast cancer cell lines” (Eur J Med Chem, 2007) are GI50 values, retold here.

One test relates to MDA-MB-435. Description: Antitumor activity against human MDA-MB435 cells after 48 hrs by sulforhodamine B protein assay. The conditions noted are these: MDA-MB-435, 48 h. The test is classed as functional. In a few lines: (§1)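 Part of the NCI 60-cell-line screen. Compounds tested at five concentrations (10^-8 to 10^-4 M) with continuous exposure for 48 h. Cell growth read by sulforhodamine B protein assay, with percent growth from optical density of treated versus untreated control cultures. GI50 is the concentration giving 50% net growth inhibition.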

Another test has as its system K562. Description: Antitumor activity against human K562 cells after 48 hrs by sulforhodamine B protein assay. In kind it is functional. The settings on record: K562, 48 h. The essentials:
as §1

Each structure is given as a SMILES string.

As for `COc1cccc2c1C(=O)c1c(O)c3c(c(O)c1C2=O)C[C@@](O)(C(=O)CO)C[C@@H]3O[C@H]1C[C@H](N)[C@H](O)[C@H](C)O1` [DOXORUBICIN], the concentration for 50% growth inhibition (GI50) was 200 nM in the test on MDA-MB-435 and 100 nM in the test on K562.
